ChEMBL document CHEMBL1135552, “Synthesis and biological activities of cyclic lanthionine enkephalin analogues: delta-opioid receptor selective ligands” (J Med Chem, 2002)

Tests used:
Mu-type opioid receptor [1] = target: T1, Mu-type opioid receptor (Homo sapiens, UniProt P35372); assay: Inhibition of binding of [3H]diprenorphine to cloned human Opioid receptor mu 1 expressed in CHO cell membrane;Range is in between (1.8-2.2); type: cell-based
[2] = target: T2, Delta-type opioid receptor (Homo sapiens, UniProt P41143); assay: Inhibition of binding of [3H]diprenorphine to cloned human Opioid receptor delta 1 expressed in CHO cell membrane;Range is between (1.7-2.3); type: cell-based
T2 sequence (P41143 whole entry): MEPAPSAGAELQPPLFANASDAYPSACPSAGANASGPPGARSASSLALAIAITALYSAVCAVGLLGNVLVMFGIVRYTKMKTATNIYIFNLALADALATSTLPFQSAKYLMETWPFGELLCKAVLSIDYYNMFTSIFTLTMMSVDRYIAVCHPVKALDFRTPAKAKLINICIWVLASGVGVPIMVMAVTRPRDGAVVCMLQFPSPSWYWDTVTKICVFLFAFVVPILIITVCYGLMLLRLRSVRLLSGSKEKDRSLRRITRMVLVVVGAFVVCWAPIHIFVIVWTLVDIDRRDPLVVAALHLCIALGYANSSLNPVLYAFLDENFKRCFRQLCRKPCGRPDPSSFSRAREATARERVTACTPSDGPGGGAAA

Rattus norvegicus [3] = species on record: Rattus norvegicus; assay: Dosage necessary to produce half maximal effect; Range is in between (0.0010-0.0024); type: functional
Mu-type opioid receptor [4] = target: Mu-type opioid receptor (Cavia porcellus, UniProt P97266); assay: Ability to inhibit electrically evoked contractions of isolated muscle preparations of guinea pig ileum (GPI, mu receptor); type: functional, tissue-based
Sequence of Mu-type opioid receptor (Cavia porcellus, UniProt P97266) (P97266 whole entry): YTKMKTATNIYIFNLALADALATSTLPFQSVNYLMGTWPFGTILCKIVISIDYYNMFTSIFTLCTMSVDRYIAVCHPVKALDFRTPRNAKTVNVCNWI
Summary of the method: (§1)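 Electrically evoked contractions of isolated guinea pig ileum (GPI) or mouse vas deferens (MVD) preparations. A log dose-response curve for [Leu5]-enkephalin was run as standard on each ileum and vas preparation. IC50 values were normalised to that standard.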

[5] = target: T3, Delta-type opioid receptor (Mus musculus, UniProt P32300); assay: Ability to inhibit electrically evoked contractions of isolated muscle preparations of mouse vas deferens (MVD, delta receptor); type: functional; summary of the method: as §1
T3 sequence (P32300 whole entry): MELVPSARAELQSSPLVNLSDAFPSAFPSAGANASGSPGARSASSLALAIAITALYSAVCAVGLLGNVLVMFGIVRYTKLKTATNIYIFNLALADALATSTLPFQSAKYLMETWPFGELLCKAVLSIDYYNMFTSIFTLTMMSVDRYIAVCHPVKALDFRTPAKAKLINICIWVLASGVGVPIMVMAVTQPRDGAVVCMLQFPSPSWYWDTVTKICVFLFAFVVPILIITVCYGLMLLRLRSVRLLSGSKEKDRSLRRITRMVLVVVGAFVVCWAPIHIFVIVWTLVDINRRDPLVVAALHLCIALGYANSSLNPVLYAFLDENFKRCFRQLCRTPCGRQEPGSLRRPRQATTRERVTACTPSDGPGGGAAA

[6] = target: T4, Kappa-type opioid receptor (Homo sapiens, UniProt P41145); assay: Inhibition of binding of [3H]diprenorphine to cloned human Opioid receptor kappa 1 expressed in CHO cell membrane;Range is in between (1400-1900); type: cell-based
T4 sequence (P41145 whole entry): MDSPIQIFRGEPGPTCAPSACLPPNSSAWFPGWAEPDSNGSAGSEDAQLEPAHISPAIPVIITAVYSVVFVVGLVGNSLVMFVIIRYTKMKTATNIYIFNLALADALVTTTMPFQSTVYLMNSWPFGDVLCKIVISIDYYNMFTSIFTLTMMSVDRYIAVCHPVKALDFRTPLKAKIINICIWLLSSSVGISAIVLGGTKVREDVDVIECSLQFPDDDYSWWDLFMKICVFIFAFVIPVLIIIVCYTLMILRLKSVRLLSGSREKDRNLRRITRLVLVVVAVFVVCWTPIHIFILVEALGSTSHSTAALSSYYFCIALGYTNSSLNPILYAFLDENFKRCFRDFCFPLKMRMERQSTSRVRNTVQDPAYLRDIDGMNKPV
Summary of the method: (§2)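 Membranes from CHO cells expressing cloned human µ, δ or κ receptors in Tris-HCl pH 7.8 buffer with EGTA, MgCl2 and protease inhibitors. 50-100 µg protein with 0.4 nM (final) [3H]-diprenorphine, 60 min, room temperature. Filtered on PEI/BSA-treated GF/B filters, counted by scintillation. Nonspecific binding with 10 µM naloxone. Four-parameter one-site fit; Ki by Cheng-Prusoff.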

[7] = target: T4, Kappa-type opioid receptor; assay: Inhibition of binding of [3H]diprenorphine to cloned human Opioid receptor kappa 1 expressed in CHO cell membrane; type: cell-based
Mu-type opioid receptor [8] = target: T1, Mu-type opioid receptor; assay: Inhibition of binding of [3H]diprenorphine to cloned human Opioid receptor mu 1 expressed in CHO cell membrane;Range is in between (580-680); type: cell-based; summary of the method: as §2
[9] = target: T2, Delta-type opioid receptor; assay: Inhibition of binding of [3H]diprenorphine to cloned human Opioid receptor delta 1 expressed in CHO cell membrane;Range is between (0.35-2.5); type: cell-based; summary of the method: as §2
Rattus norvegicus [10] = species on record: Rattus norvegicus; assay: Dosage necessary to produce half maximal effect; Range is in between (0.017-0.41); type: functional
[11] = target: T3, Delta-type opioid receptor; assay: Ability to inhibit electrically evoked contractions of isolated muscle preparations of mouse vas deference (MVD, delta receptor); type: functional; summary of the method: as §1
[12] = target: T4, Kappa-type opioid receptor; assay: Inhibition of binding of [3H]diprenorphine to cloned human Opioid receptor kappa 1 expressed in CHO cell membrane; range is in between (4700-8500); type: cell-based; summary of the method: as §2
Mu-type opioid receptor [13] = target: T1, Mu-type opioid receptor; assay: Inhibition of binding of [3H]diprenorphine to cloned human Opioid receptor mu 1 expressed in CHO cell membrane;Range is in between (1.3-3.7); type: cell-based
[14] = target: T2, Delta-type opioid receptor; assay: Inhibition of binding of [3H]diprenorphine to cloned human Opioid receptor delta 1 expressed in CHO cell membrane;Range is in between (0.62-0.65); type: cell-based
Rattus norvegicus [15] = species on record: Rattus norvegicus; assay: Dosage necessary to produce half maximal effect; Range is in between (0.0010-0.0034); type: functional
Mu-type opioid receptor [16] = target: T1, Mu-type opioid receptor; assay: Inhibition of binding of [3H]diprenorphine to cloned human Opioid receptor mu 1 expressed in CHO cell membrane;Range is in between (110-150); type: cell-based; summary of the method: as §2
[17] = target: T2, Delta-type opioid receptor; assay: Inhibition of binding of [3H]diprenorphine to cloned human Opioid receptor delta 1 expressed in CHO cell membrane;Range is between (0.66-0.95); type: cell-based; summary of the method: as §2
Rattus norvegicus [18] = species on record: Rattus norvegicus; assay: Dosage necessary to produce half maximal effect; Range is in between (0.04-0.33); type: functional
Rattus norvegicus [19] = species on record: Rattus norvegicus; assay: Dosage necessary to produce half maximal effect; Range is in between (98-163); type: functional
Rattus norvegicus [20] = species on record: Rattus norvegicus; assay: Dosage necessary to produce half maximal effect; Range is in between (10-24); type: functional

T1 sequence (P35372 whole entry): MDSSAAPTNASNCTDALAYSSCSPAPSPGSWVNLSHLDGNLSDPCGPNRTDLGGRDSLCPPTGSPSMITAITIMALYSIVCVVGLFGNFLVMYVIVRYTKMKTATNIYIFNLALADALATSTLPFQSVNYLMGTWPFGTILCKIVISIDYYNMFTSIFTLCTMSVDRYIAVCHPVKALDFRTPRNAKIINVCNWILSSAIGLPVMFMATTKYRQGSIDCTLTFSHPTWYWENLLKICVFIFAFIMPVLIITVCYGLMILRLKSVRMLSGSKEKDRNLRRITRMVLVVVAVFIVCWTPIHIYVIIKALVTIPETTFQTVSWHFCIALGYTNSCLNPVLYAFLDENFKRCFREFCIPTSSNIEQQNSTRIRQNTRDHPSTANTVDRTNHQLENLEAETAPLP

N[C@@H](Cc1ccc(O)cc1)C(=O)N[C@@H]1CSC[C@H](C(=O)O)NC(=O)[C@H](Cc2ccccc2)NC(=O)CNC1=O
Ki (Mu-type opioid receptor [1]): 2 nM | Ki [2]: 2 nM | ED50 (Rattus norvegicus [3]): 0.0015 nM | IC50 (Mu-type opioid receptor [4]): 0.56 nM | IC50 [5]: 1.58 nM | Ki [6]: 1600 nM

CC1(C)SC[C@H](C(=O)O)NC(=O)[C@H](Cc2ccccc2)NC(=O)CNC(=O)[C@@H]1NC(=O)[C@@H](N)Cc1ccc(O)cc1
Ki [7]: > 10000 nM | Ki (Mu-type opioid receptor [8]): 630 nM | Ki [9]: 0.93 nM | ED50 (Rattus norvegicus [10]): 0.26 nM | IC50 [11]: 2.33 nM | IC50 (Mu-type opioid receptor [4]): 730 nM

N[C@@H](Cc1ccc(O)cc1)C(=O)N[C@@H]1CSC[C@@H](C(=O)O)NC(=O)[C@H](Cc2ccccc2)NC(=O)CNC1=O
Ki [12]: 6400 nM | Ki (Mu-type opioid receptor [13]): 2.3 nM | Ki [14]: 0.63 nM | ED50 (Rattus norvegicus [15]): 0.0018 nM | IC50 (Mu-type opioid receptor [4]): 1.06 nM | IC50 [5]: 0.35 nM

CC1(C)SC[C@@H](C(=O)O)NC(=O)[C@H](Cc2ccccc2)NC(=O)CNC(=O)[C@@H]1NC(=O)[C@@H](N)Cc1ccc(O)cc1
Ki [7]: > 1000 nM | Ki (Mu-type opioid receptor [16]): 130 nM | Ki [17]: 0.79 nM | ED50 (Rattus norvegicus [18]): 0.12 nM | IC50 [11]: 0.26 nM | IC50 (Mu-type opioid receptor [4]): 82 nM

CC1(C)SSC(C)(C)[C@@H](NC(=O)[C@@H](N)Cc2ccc(O)cc2)C(=O)NCC(=O)N[C@@H](Cc2ccccc2)C(=O)N[C@H]1C(=O)O
ED50 (Rattus norvegicus [19]): 130 nM

CN1CC[C@]23c4c5ccc(O)c4O[C@H]2[C@@H](O)C=C[C@H]3[C@H]1C5 [MORPHINE]
ED50 (Rattus norvegicus [20]): 15 nM
